{"source": "ChEMBL document CHEMBL4689842", "about": "“EUbOPEN Chemogenomics Library wave 1” (2021)", "test_system": "U2OS", "assay": "Multiplex assay against U2OS", "type": "toxicity, cell-based", "conditions": "human", "outline": "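Values for tubulin, mitochondrial-mass and membrane-permeability phenotypes are per cents of cells with healthy nuclei. These cells were identified by CellPathfinder machine-learning gating of live cells that had been stained at seeding with Hoechst33342, BioTracker Green Microtubule Cytoskeleton Dye, MitoTracker Red and Annexin V Alexa Fluor 680 and imaged on a CQ1 microscope at 37°C and 5% CO2 after compound addition. The gating first set Hoechst high-intensity objects apart from normal cells, then split normal cells into healthy, pyknosed or fragmented nuclei, and pyknosed cells into mitotic or apoptotic.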", "key": {"[1]": {"conditions": "12 h, 1 µM, compound concentration 1 uM, replicate 1"}, "[2]": {"conditions": "12 h, 1 µM, compound concentration 1 uM, replicate 2"}, "[3]": {"conditions": "12 h, 10 µM, compound concentration 10 uM, replicate 1"}, "[4]": {"conditions": "12 h, 10 µM, compound concentration 10 uM, replicate 2"}, "[5]": {"conditions": "24 h, 1 µM, compound concentration 1 uM, replicate 1"}, "[6]": {"conditions": "24 h, 1 µM, compound concentration 1 uM, replicate 2"}, "[7]": {"conditions": "24 h, 10 µM, compound concentration 10 uM, replicate 1"}, "[8]": {"conditions": "24 h, 10 µM, compound concentration 10 uM, replicate 2"}, "[9]": {"conditions": "48 h, 10 µM, compound concentration 10 uM, replicate 1"}, "[10]": {"conditions": "48 h, 10 µM, compound concentration 10 uM, replicate 2"}}, "note": "Several values for one entry are separate records, joined by “and”; a condition that tells them apart may be missing. Identical values can stand only once.", "data": [{"smiles": "COCC(=O)NC/C=C/c1ccc2ncnc(Nc3ccc(Oc4ccc(C)nc4)c(C)c3)c2c1", "note": "[CP-724714]", "values": [{"measurement": "Population Apoptotic (%)", "setting": "[1]", "result": "40% and 33%"}, {"measurement": "Population Fragmented Nuclei (%)", "setting": "[1]", "result": "7% and 4%"}, {"measurement": "Population Healthy Nuclei (%)", "setting": "[1]", "result": "80% and 89%"}, {"measurement": "Population Hoechst High Intensity Objects (%)", "setting": "[1]", "result": 3, "unit": "%"}, {"measurement": "Population Membrane Permeable-Phenotype (%)", "setting": "[1]", "result": "42% and 18%"}, {"measurement": "Population Mitochondria Different-Phenotype (%)", "setting": "[1]", "result": "29% and 18%"}, {"measurement": "Population Mitotic Cells (%)", "setting": "[1]", "result": "60% and 66%"}, {"measurement": "Population Normal (%)", "setting": "[1]", "result": 96, "unit": "%"}, {"measurement": "Population Pyknosed Nuclei (%)", "setting": "[1]", "result": "11% and 6%"}, {"measurement": "Population Tubulin-Different-Phenotype (%)", "setting": "[1]", "result": 18, "unit": "%"}, {"measurement": "Total Cell Count", "setting": "[1]", "result": "178 and 153"}, {"measurement": "Population Fragmented Nuclei (%)", "setting": "[2]", "result": "3% and 8%"}, {"measurement": "Population Healthy Nuclei (%)", "setting": "[2]", "result": "82% and 87%"}, {"measurement": "Population Hoechst High Intensity Objects (%)", "setting": "[2]", "result": "6% and 4%"}, {"measurement": "Population Membrane Permeable-Phenotype (%)", "setting": "[2]", "result": "49% and 27%"}, {"measurement": "Population Mitochondria Different-Phenotype (%)", "setting": "[2]", "result": "43% and 20%"}, {"measurement": "Population Mitotic Cells (%)", "setting": "[2]", "result": "53% and 100%"}, {"measurement": "Population Normal (%)", "setting": "[2]", "result": "93% and 95%"}, {"measurement": "Total Cell Count", "setting": "[2]", "result": "95 and 141"}, {"measurement": "Population Apoptotic (%)", "setting": "[3]", "result": 51, "unit": "%"}, {"measurement": "Population Fragmented Nuclei (%)", "setting": "[3]", "result": 17, "unit": "%"}, {"measurement": "Population Healthy Nuclei (%)", "setting": "[3]", "result": 62, "unit": "%"}, {"measurement": "Population Hoechst High Intensity Objects (%)", "setting": "[3]", "result": 13, "unit": "%"}, {"measurement": "Population Membrane Permeable-Phenotype (%)", "setting": "[3]", "result": 35, "unit": "%"}, {"measurement": "Population Mitochondria Different-Phenotype (%)", "setting": "[3]", "result": 87, "unit": "%"}, {"measurement": "Population Mitotic Cells (%)", "setting": "[3]", "result": 48, "unit": "%"}, {"measurement": "Population Normal (%)", "setting": "[3]", "result": 86, "unit": "%"}, {"measurement": "Population Pyknosed Nuclei (%)", "setting": "[3]", "result": 20, "unit": "%"}, {"measurement": "Total Cell Count", "setting": "[3]", "result": 167}, {"measurement": "Population Apoptotic (%)", "setting": "[4]", "result": 80, "unit": "%"}, {"measurement": "Population Fragmented Nuclei (%)", "setting": "[4]", "result": 18, "unit": "%"}, {"measurement": "Population Healthy Nuclei (%)", "setting": "[4]", "result": 63, "unit": "%"}, {"measurement": "Population Hoechst High Intensity Objects (%)", "setting": "[4]", "result": 11, "unit": "%"}, {"measurement": "Population Membrane Permeable-Phenotype (%)", "setting": "[4]", "result": 37, "unit": "%"}, {"measurement": "Population Mitochondria Different-Phenotype (%)", "setting": "[4]", "result": 94, "unit": "%"}, {"measurement": "Population Mitotic Cells (%)", "setting": "[4]", "result": 20, "unit": "%"}, {"measurement": "Population Normal (%)", "setting": "[4]", "result": 88, "unit": "%"}, {"measurement": "Population Pyknosed Nuclei (%)", "setting": "[4]", "result": 18, "unit": "%"}, {"measurement": "Population Tubulin-Different-Phenotype (%)", "setting": "[4]", "result": 100, "unit": "%"}, {"measurement": "Total Cell Count", "setting": "[4]", "result": 62}, {"measurement": "Population Apoptotic (%)", "setting": "[5]", "result": "50% and 38%"}, {"measurement": "Population Fragmented Nuclei (%)", "setting": "[5]", "result": "10% and 2%"}, {"measurement": "Population Healthy Nuclei (%)", "setting": "[5]", "result": "71% and 90%"}, {"measurement": "Population Hoechst High Intensity Objects (%)", "setting": "[5]", "result": "1% and 2%"}, {"measurement": "Population Mitotic Cells (%)", "setting": "[5]", "result": "50% and 61%"}, {"measurement": "Population Normal (%)", "setting": "[5]", "result": "98% and 97%"}, {"measurement": "Population Pyknosed Nuclei (%)", "setting": "[5]", "result": 17, "unit": "%"}, {"measurement": "Total Cell Count", "setting": "[5]", "result": "186 and 209"}, {"measurement": "Population Apoptotic (%)", "setting": "[6]", "result": "62% and 36%"}, {"measurement": "Population Fragmented Nuclei (%)", "setting": "[6]", "result": "8% and 3%"}, {"measurement": "Population Healthy Nuclei (%)", "setting": "[6]", "result": "75% and 89%"}, {"measurement": "Population Hoechst High Intensity Objects (%)", "setting": "[6]", "result": "3% and 7%"}, {"measurement": "Population Membrane Permeable-Phenotype (%)", "setting": "[6]", "result": "40% and 20%"}, {"measurement": "Population Mitochondria Different-Phenotype (%)", "setting": "[6]", "result": "53% and 26%"}, {"measurement": "Population Mitotic Cells (%)", "setting": "[6]", "result": "37% and 63%"}, {"measurement": "Population Normal (%)", "setting": "[6]", "result": "96% and 92%"}, {"measurement": "Population Pyknosed Nuclei (%)", "setting": "[6]", "result": "15% and 6%"}, {"measurement": "Total Cell Count", "setting": "[6]", "result": "106 and 180"}, {"measurement": "Population Apoptotic (%)", "setting": "[7]", "result": 60, "unit": "%"}, {"measurement": "Population Fragmented Nuclei (%)", "setting": "[7]", "result": 20, "unit": "%"}, {"measurement": "Population Healthy Nuclei (%)", "setting": "[7]", "result": 45, "unit": "%"}, {"measurement": "Population Hoechst High Intensity Objects (%)", "setting": "[7]", "result": 8, "unit": "%"}, {"measurement": "Population Membrane Permeable-Phenotype (%)", "setting": "[7]", "result": 46, "unit": "%"}, {"measurement": "Population Mitochondria Different-Phenotype (%)", "setting": "[7]", "result": 98, "unit": "%"}, {"measurement": "Population Mitotic Cells (%)", "setting": "[7]", "result": 39, "unit": "%"}, {"measurement": "Population Normal (%)", "setting": "[7]", "result": 91, "unit": "%"}, {"measurement": "Population Pyknosed Nuclei (%)", "setting": "[7]", "result": 33, "unit": "%"}, {"measurement": "Population Tubulin-Different-Phenotype (%)", "setting": "[7]", "result": 100, "unit": "%"}, {"measurement": "Total Cell Count", "setting": "[7]", "result": 156}, {"measurement": "Population Fragmented Nuclei (%)", "setting": "[8]", "result": 16, "unit": "%"}, {"measurement": "Population Healthy Nuclei (%)", "setting": "[8]", "result": 54, "unit": "%"}, {"measurement": "Population Hoechst High Intensity Objects (%)", "setting": "[8]", "result": 11, "unit": "%"}, {"measurement": "Population Membrane Permeable-Phenotype (%)", "setting": "[8]", "result": 51, "unit": "%"}, {"measurement": "Population Mitochondria Different-Phenotype (%)", "setting": "[8]", "result": 96, "unit": "%"}, {"measurement": "Population Mitotic Cells (%)", "setting": "[8]", "result": 40, "unit": "%"}, {"measurement": "Population Normal (%)", "setting": "[8]", "result": 88, "unit": "%"}, {"measurement": "Population Pyknosed Nuclei (%)", "setting": "[8]", "result": 28, "unit": "%"}, {"measurement": "Total Cell Count", "setting": "[8]", "result": 60}, {"measurement": "Population Apoptotic (%)", "setting": "[9]", "result": 76, "unit": "%"}, {"measurement": "Population Fragmented Nuclei (%)", "setting": "[9]", "result": 22, "unit": "%"}, {"measurement": "Population Healthy Nuclei (%)", "setting": "[9]", "result": 44, "unit": "%"}, {"measurement": "Population Hoechst High Intensity Objects (%)", "setting": "[9]", "result": 4, "unit": "%"}, {"measurement": "Population Membrane Permeable-Phenotype (%)", "setting": "[9]", "result": 57, "unit": "%"}, {"measurement": "Population Mitochondria Different-Phenotype (%)", "setting": "[9]", "result": 91, "unit": "%"}, {"measurement": "Population Mitotic Cells (%)", "setting": "[9]", "result": 23, "unit": "%"}, {"measurement": "Population Normal (%)", "setting": "[9]", "result": 95, "unit": "%"}, {"measurement": "Population Pyknosed Nuclei (%)", "setting": "[9]", "result": 32, "unit": "%"}, {"measurement": "Population Tubulin-Different-Phenotype (%)", "setting": "[9]", "result": 100, "unit": "%"}, {"measurement": "Total Cell Count", "setting": "[9]", "result": 163}, {"measurement": "Population Apoptotic (%)", "setting": "[10]", "result": 45, "unit": "%"}, {"measurement": "Population Fragmented Nuclei (%)", "setting": "[10]", "result": 14, "unit": "%"}, {"measurement": "Population Healthy Nuclei (%)", "setting": "[10]", "result": 52, "unit": "%"}, {"measurement": "Population Hoechst High Intensity Objects (%)", "setting": "[10]", "result": 14, "unit": "%"}, {"measurement": "Population Membrane Permeable-Phenotype (%)", "setting": "[10]", "result": 84, "unit": "%"}, {"measurement": "Population Mitochondria Different-Phenotype (%)", "setting": "[10]", "result": 96, "unit": "%"}, {"measurement": "Population Mitotic Cells (%)", "setting": "[10]", "result": 55, "unit": "%"}, {"measurement": "Population Normal (%)", "setting": "[10]", "result": 85, "unit": "%"}, {"measurement": "Total Cell Count", "setting": "[10]", "result": 71}]}]}
